Laboratory results as given in ChEMBL document CHEMBL4428038, “Overcoming chloroquine resistance in malaria: Design, synthesis and structure-activity relationships of novel chemoreversal agents” (Eur J Med Chem, 2016).
Activity calls are given as the source filed them. The rule behind the calls is not given here.

Experiments:
Plasmodium falciparum [1] = assay: Intrinsic antimalarial activity against chloroquine/artemisinin-resistant Plasmodium falciparum ARS233 harboring CRT K76T mutant assessed as reduction in parasite viability at 500 nM; type: functional, organism-based
Plasmodium falciparum [2] = assay: Intrinsic antimalarial activity against chloroquine-resistant Plasmodium falciparum K1 isolate MRA-159 harboring CRT CVIET haplotype mutant assessed as reduction in parasite viability at 500 nM; type: functional, organism-based
[3] = Resistance index, ratio of chloroquine IC50 for chloroquine-resistant Plasmodium falciparum K1 isolate MRA-159 CRT CVIET haplotype mutant to chloroquine IC50 for chloroquine-sensitive Plasmodium falciparum 3D7 isolate MRA-102 at 500 nM
Outline: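 Chloroquine IC50 was measured with the chemoreversal agent fixed at 500 nM in K1 or 7G8 and in sensitive 3D7 (means, n = 3). The resistance ratio is the chloroquine IC50 in K1 or 7G8 divided by the chloroquine IC50 in 3D7.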

[4] = tested on: T1, Chloroquine resistance transporter (Plasmodium falciparum), Q9N623 [K76T]; assay: Inhibition of CRT K76T mutant in chloroquine/artemisinin-resistant Plasmodium falciparum NHP4773 assessed as reversal of chloroquine resistance by measuring reduction in chloroquine IC50 at 500 nM relative to chloroquine alone
T1 sequence (whole entry): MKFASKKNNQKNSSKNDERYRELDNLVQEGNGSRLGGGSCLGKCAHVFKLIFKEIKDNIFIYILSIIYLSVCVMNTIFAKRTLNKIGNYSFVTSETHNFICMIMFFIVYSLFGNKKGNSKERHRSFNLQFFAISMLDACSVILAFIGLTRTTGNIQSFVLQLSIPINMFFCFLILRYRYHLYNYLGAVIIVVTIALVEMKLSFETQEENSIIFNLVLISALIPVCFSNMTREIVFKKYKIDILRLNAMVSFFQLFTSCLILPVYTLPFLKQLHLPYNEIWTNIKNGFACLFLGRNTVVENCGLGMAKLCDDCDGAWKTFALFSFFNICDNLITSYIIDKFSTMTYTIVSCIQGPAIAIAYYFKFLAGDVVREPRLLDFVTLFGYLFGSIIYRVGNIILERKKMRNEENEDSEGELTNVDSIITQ

[5] = Permeability of compound incubated for 6 hrs at pH 7.4 by PAMPA; type: ADME; conditions: read-out: Peff
[6] = Therapeutic index, ratio of IC50 for human AC10 cells to EC50 for chloroquine-resistant Plasmodium falciparum K1 isolate MRA-159 CRT CVIET haplotype mutant; type: toxicity; conditions: read-out: Ratio IC50/EC50
Outline: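 Host-cell IC50 was measured by ATP-luminescence viability assay in TAMH hepatocytes (mean of n = 4 independent determinations) or AC10 cardiomyocytes. Each IC50 was divided by the K1 EC50, the concentration of chemoreversal agent that halves the chloroquine concentration needed for 50% parasite inhibition.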

[7] = tested on: Plasmodium falciparum 7G8; assay: (§1) Inhibition of CRT SVMNT haplotype mutant in intermediate chloroquine-resistant Plasmodium falciparum 7G8 isolate MRA-154 assessed as reversal of chloroquine resistance by measuring reduction in chloroquine IC50 relative to chloroquine alone
Outline: (§2)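 Chloroquine IC50 was determined in the presence of a fixed 500 nM chemoreversal agent, against chloroquine alone. The RMI is the ratio of chloroquine IC50 with agent to chloroquine IC50 alone. Mean of n = 3; two-tailed t test versus chloroquine without agent.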

[8] = as §1; outline: as §2
Plasmodium falciparum [9] = assay: Intrinsic antimalarial activity against chloroquine-sensitive Plasmodium falciparum 3D7 isolate MRA-102 assessed as reduction in parasite viability at 500 nM; type: functional, organism-based
TAMH = assay: Cytotoxicity against TAMH assessed as reduction in cell viability by CellTiter-Glo assay; type: cell-based; conditions: Mus musculus
Outline: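 For TAMH (hepatocyte line) and AC10 (cardiomyocyte line), viability was read by ATP luminescence (CellTiter-Glo), and the value reported is IC50.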

Plasmodium falciparum [10] = assay: Intrinsic antimalarial activity against chloroquine-resistant Plasmodium falciparum NHP4559 harboring CRT K76T mutant assessed as reduction in parasite viability at 500 nM; type: functional, organism-based
[11] = tested on: T1, Chloroquine resistance transporter (Plasmodium falciparum), Q9N623 [K76T]; assay: Inhibition of CRT K76T mutant in chloroquine-resistant Plasmodium falciparum NHP4559 assessed as reversal of chloroquine resistance by measuring reduction in chloroquine IC50 at 500 nM relative to chloroquine alone

## c1ccc(CN[C@@H]2C3CCN(CC3)[C@@H]2Cc2ccccc2)cc1 (relative stereo)
Plasmodium falciparum [1]
  Activity: inactive
Plasmodium falciparum [2]
  Activity: inactive
[3]
  Ratio IC50: 6.4
[4]
  Ratio IC50: 0.45
[5]
  Papp at 6 h: 19.2 ×10⁻⁶ cm/s
[6]
  selectivity ratio: 420
[7]
  inhibition: Dose-dependent effect
[8]
  EC50: 0.38 µM
Plasmodium falciparum [9]
  Activity: inactive
TAMH
  IC50: > 100 µM
Plasmodium falciparum [10]
  Activity: inactive
[11]
  Ratio IC50: 0.47
